Reference: ChEMBL document CHEMBL2390925, “Further studies on 2-arylacetamide pyridazin-3(2H)-ones: design, synthesis and evaluation of 4,6-disubstituted analogs as formyl peptide receptors (FPRs) agonists” (Eur J Med Chem, 2013)

Tests used:
HL-60 [1] = assay: Effect on Ca2+ mobilization in human wild type HL60 cells; type: functional, cell-based
Outline: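 Wild-type, non-transfected HL-60 cells, grown without G418, were run in the same Fluo-4 Ca2+ flux assay. Fluorescence was monitored every 5 s for 240 s at room temperature.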

[2] = target: T1, fMet-Leu-Phe receptor (Homo sapiens) (UniProt P21462); assay: Agonist activity at FPR1 (unknown origin) transfected in human HL60 cells assessed as induction of Ca2+ mobilization relative to fMLF; type: functional, cell-based; conditions: HL-60
T1 sequence (whole entry): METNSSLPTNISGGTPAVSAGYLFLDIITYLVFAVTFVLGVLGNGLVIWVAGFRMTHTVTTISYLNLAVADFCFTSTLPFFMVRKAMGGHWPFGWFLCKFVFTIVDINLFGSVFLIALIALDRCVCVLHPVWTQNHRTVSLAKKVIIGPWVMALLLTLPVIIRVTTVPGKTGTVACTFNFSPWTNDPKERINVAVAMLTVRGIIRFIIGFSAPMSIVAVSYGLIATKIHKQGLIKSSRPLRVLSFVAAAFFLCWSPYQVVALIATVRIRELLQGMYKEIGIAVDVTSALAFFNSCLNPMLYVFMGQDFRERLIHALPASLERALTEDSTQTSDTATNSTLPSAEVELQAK
Outline: (§1)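 Same Fluo-4 Ca2+ flux in transfected HL-60 cells. The peak fluorescence change over baseline was normalized to 5 nM fMLF for FPR1 cells and to 5 nM WKYMVm for FPR2 and FPR3 cells, each taken as 100%. Efficacy was read from 5–6 point dose-response curves.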

HL-60 [3] = assay: Cytotoxicity against human wild type HL60 cells at 5 to 20 uM after 60 mins by CellTitre-Glo luminescent assay; type: cell-based; conditions: hl-60, 1 h
Outline: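 Wild-type HL-60 cells at 3×10^4 cells/well were exposed to 5, 10 or 20 µM compound for 60 min at 37 °C in 5% CO2. Samples were equilibrated to room temperature for 30 min before the CellTiter-Glo luminescence read. Triplicate samples; the experiment was representative of two.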

Neutrophil = assay: Induction of chemotaxis in human neutrophils assessed as cell migration after 60 mins by CellTitre-Glo luminescent assay; type: functional, cell-based; conditions: 1 h
Outline: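 Migration ran 60 min at 37 °C in 5% CO2. Migrated cells were counted by ATP luminescence against a neutrophil standard curve and expressed as % of spontaneous migration. EC50 comes from nonlinear regression of dose-response curves.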

[4] = target: fMet-Leu-Phe receptor 1/2 (Homo sapiens) (UniProt P21462+P25090); assay: Agonist activity at FPR1/FPR2 in human neutrophils assessed as induction of Ca2+ mobilization relative to fMLF; type: functional
Outline: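 Neutrophils from healthy donors were isolated by dextran sedimentation, Histopaque 1077 gradient and hypotonic red cell lysis. […] Peak response was normalized to 5 nM fMLF as 100%. EC50 comes from 5–6 point curves, mean of three experiments with different donors.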

[5] = target: T2, fMet-Leu-Phe receptor 1/2 (Homo sapiens, UniProt P21462+P25090); assay: Agonist activity at FPR1/FPR2 in human neutrophils assessed as induction of Ca2+ mobilization; type: functional
T2 sequence (P21462 whole entry): T1 sequence (whole entry)
T2 sequence (P25090 whole entry): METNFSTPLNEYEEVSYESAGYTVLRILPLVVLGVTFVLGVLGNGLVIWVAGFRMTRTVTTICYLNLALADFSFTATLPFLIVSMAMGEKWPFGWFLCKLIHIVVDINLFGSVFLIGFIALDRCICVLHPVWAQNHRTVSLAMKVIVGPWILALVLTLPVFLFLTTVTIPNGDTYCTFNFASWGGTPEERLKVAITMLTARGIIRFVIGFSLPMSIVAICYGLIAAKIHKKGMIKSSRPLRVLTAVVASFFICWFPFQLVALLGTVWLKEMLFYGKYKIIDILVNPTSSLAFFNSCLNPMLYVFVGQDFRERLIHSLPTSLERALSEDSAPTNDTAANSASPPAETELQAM

fMet-Leu-Phe receptor = target: T3, fMet-Leu-Phe receptor (Homo sapiens, UniProt P21462); assay: Agonist activity at FPR1 (unknown origin) transfected in human HL60 cells assessed as induction of Ca2+ mobilization; type: functional, cell-based, HL-60
T3 sequence (P21462 whole entry): T1 sequence (whole entry)

[6] = target: T4, N-formyl peptide receptor 2 (Homo sapiens, UniProt P25090); assay: Agonist activity at FPR2 (unknown origin) transfected in human HL60 cells assessed as induction of Ca2+ mobilization; type: functional, cell-based, HL-60
T4 sequence (P25090 whole entry): T2 sequence (P25090 whole entry)

[7] = target: T5, N-formyl peptide receptor 3 (Homo sapiens, UniProt P25089); assay: Agonist activity at FPR3 (unknown origin) transfected in human HL60 cells assessed as induction of Ca2+ mobilization; type: cell-based, HL-60
T5 sequence (P25089 whole entry): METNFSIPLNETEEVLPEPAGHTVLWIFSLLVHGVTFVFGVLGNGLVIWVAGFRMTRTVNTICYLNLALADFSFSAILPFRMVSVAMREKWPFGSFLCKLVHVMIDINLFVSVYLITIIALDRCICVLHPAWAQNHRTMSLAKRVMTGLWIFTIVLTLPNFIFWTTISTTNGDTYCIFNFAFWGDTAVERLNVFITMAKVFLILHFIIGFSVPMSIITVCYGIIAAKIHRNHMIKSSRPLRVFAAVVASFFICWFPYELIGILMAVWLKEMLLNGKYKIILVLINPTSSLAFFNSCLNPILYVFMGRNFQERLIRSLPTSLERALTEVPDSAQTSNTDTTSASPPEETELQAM

[8] = target: T6, N-formyl peptide receptor 2 (Homo sapiens) (UniProt P25090); assay: Agonist activity at FPR2 (unknown origin) transfected in human HL60 cells assessed as induction of Ca2+ mobilization relative to WKYMVm; type: functional, cell-based; conditions: HL-60; outline: as §1
T6 sequence (whole entry): T2 sequence (P25090 whole entry)

[9] = target: T7, N-formyl peptide receptor 3 (Homo sapiens) (UniProt P25089); assay: Agonist activity at FPR3 (unknown origin) transfected in human HL60 cells assessed as induction of Ca2+ mobilization relative to WKYMVm; type: cell-based; conditions: HL-60; outline: as §1
T7 sequence (whole entry): T5 sequence (P25089 whole entry)

EC50 (HL-60 [1])	Efficacy [2]	EC50 (Neutrophil)	Efficacy [4]	EC50 [5]	EC50 (fMet-Leu-Phe receptor)	EC50 [6]	EC50 [7]	Efficacy [8]	Efficacy [9]	Compound	Activity (HL-60 [3])
> 50 µM	100%	–	115%	–	–	–	> 50 µM	65%	–	Cc1cc(Cc2ccsc2)c(=O)n(CC(=O)Nc2ccc(Br)cc2)n1	Non-toxic
> 50 µM	125%	–	–	–	–	–	14.6 µM	60%	25%	COc1cccc(Cc2ccnn(CC(=O)Nc3ccc(Br)cc3)c2=O)c1	Non-toxic
> 50 µM	140%	–	115%	–	–	–	> 50 µM	110%	–	COc1cccc(C(=O)c2cc(C)nn(CC(=O)Nc3ccc(Br)cc3)c2=O)c1	Non-toxic
> 50 µM	85%	–	120%	–	–	–	> 50 µM	90%	–	Cc1cc(Cc2cccnc2)c(=O)n(CC(=O)Nc2ccc(Br)cc2)n1	Non-toxic
> 50 µM	120%	–	110%	–	–	–	> 50 µM	100%	–	COc1cccc(C(=O)Nc2cc(C)nn(CC(=O)Nc3ccc(Br)cc3)c2=O)c1	Non-toxic
> 50 µM	70%	–	90%	–	–	–	> 50 µM	65%	–	CCc1cc(Cc2cccc(OC)c2)c(=O)n(CC(=O)Nc2ccc(I)cc2)n1	Non-toxic
> 50 µM	100%	–	125%	–	–	–	> 50 µM	75%	–	Cc1cc(Cc2ccoc2)c(=O)n(CC(=O)Nc2ccc(Br)cc2)n1	Non-toxic

Continued, compound first:

Compound	EC50 (HL-60 [1])	Efficacy [2]	EC50 (Neutrophil)	Efficacy [4]	EC50 [5]	EC50 (fMet-Leu-Phe receptor)	EC50 [6]	EC50 [7]	Efficacy [8]	Efficacy [9]	Activity (HL-60 [3])
Cc1cc(Cc2ccccc2)c(=O)n(CC(=O)Nc2ccc3c(c2)OCO3)n1	> 50 µM	55%	4.2 µM	75%	6.1 µM	6.9 µM	> 50 µM	> 50 µM	–	–	Non-toxic
Cc1cc(Cc2ccccc2)c(=O)n(CC(=O)Nc2ccc(Br)cc2)n1	> 50 µM	50%	–	–	–	5.5 µM	11.6 µM	> 50 µM	20%	–	Non-toxic
Cc1cc(Cc2cccc(Cl)c2)c(=O)n(CC(=O)Nc2ccc(I)cc2)n1	> 50 µM	55%	–	90%	–	–	–	> 50 µM	35%	–	Non-toxic
Cc1cc(Cc2ccc(C(N)=O)cc2)c(=O)n(CC(=O)Nc2ccc(Br)cc2)n1	> 50 µM	40%	–	–	–	29.3 µM	27.2 µM	> 50 µM	80%	–	Non-toxic
Cc1cc(Cc2cccs2)c(=O)n(CC(=O)Nc2ccc(Br)cc2)n1	> 50 µM	140%	–	80%	–	–	–	10.2 µM	60%	25%	Non-toxic
COc1cccc(Cc2cc(-c3ccccc3)nn(CC(=O)Nc3ccc(Br)cc3)c2=O)c1	> 50 µM	110%	–	115%	–	–	–	> 50 µM	25%	–	Non-toxic
COc1cccc(Cc2cc(C(C)C)nn(CC(=O)Nc3ccc(Br)cc3)c2=O)c1	> 50 µM	135%	–	110%	–	–	–	17.4 µM	90%	30%	Non-toxic
COc1ccc(Nc2c(C(C)=O)c(C)nn(CC(=O)Nc3ccc(Br)cc3)c2=O)cc1	> 50 µM	75%	2.7 µM	110%	3.9 µM	13.5 µM	1.7 µM	> 50 µM	90%	–	Non-toxic
COc1ccc(Nc2cc(C)nn(CC(=O)Nc3ccc(Br)cc3)c2=O)cc1	> 50 µM	100%	–	105%	–	–	–	> 50 µM	110%	–	Non-toxic
